Activity calls are given as the source filed them.
What was measured:
Format in all cases: functional, organism-based
Settings in all cases: time 38.0 day
Mus musculus [1] = assay: Immuno-adjuvant activity in sc dosed C57BL/6J mouse model assessed as increase in anti-KLH antibodies level administered on day 1, 15, 22, and 29 and measured on day 27, 31 and 38 by ELISA analysis
Outline: (§1)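 Female C57BL/6 mice, 6−8 weeks old, were given s.c. 0.1 mL doses of KLH-sTn (8.0 μg sTn antigen). The conjugate was mixed 1:1 with PBS, Alum, or a liposomal adjuvant. Liposomes were MPLA-Rha conjugate:DSPC:cholesterol at a 10:65:50 molar ratio, hydrated in 20 mM HEPES pH 7.5 with 150 mM NaCl. Pre-immunization day 0 blood served as blank.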

Mus musculus [2] = assay: Immuno-adjuvant activity in sc dosed C57BL/6J mouse model assessed as increase in IgG antibody administered on day 1, 15, 22, and 29 and measured on day 27, 31 and 38 by ELISA analysis; outline: as §1
Mus musculus [3] = assay: Immuno-adjuvant activity in sc dosed C57BL/6J mouse model assessed as increase in IgM antibody level administered on day 1, 15, 22, and 29 and measured on day 27, 31 and 38 by ELISA analysis; outline: as §1
Mus musculus [4] = assay: Immuno-adjuvant activity in sc dosed C57BL/6J mouse model assessed as increase in anti-KLH total antibodies level administered on day 1, 15, 22, and 29 and measured on day 27, 31 and 38 by ELISA analysis; outline: as §1
Mus musculus [5] = assay: Immuno-adjuvant activity in sc dosed C57BL/6J mouse model assessed as increase in anti-KLH IgM antibodies level administered on day 1, 15, 22, and 29 and measured on day 27, 31 and 38 by ELISA analysis; outline: as §1
Mus musculus [6] = assay: Immuno-adjuvant activity in sc dosed C57BL/6J mouse model assessed as increase in anti-KLH IgG antibodies level administered on day 1, 15, 22, and 29 and measured on day 27, 31 and 38 by ELISA analysis; outline: as §1
Mus musculus [7] = assay: Immuno-adjuvant activity in sc dosed C57BL/6J mouse model assessed as increase in anti-sTn IgG antibodies level administered on day 1, 15, 22, and 29 and measured on day 27, 31 and 38 by ELISA analysis; outline: as §1

Measured: Activity

CCCCCCCCCCCC(=O)O[C@H](CCCCCCCCCCC)CC(=O)N[C@H]1[C@H](OC[C@H]2O[C@@H](OCCNC(=O)CCO[C@@H]3O[C@@H](C)[C@H](O)[C@@H](O)[C@H]3O)[C@H](NC(=O)C[C@@H](CCCCCCCCCCC)OC(=O)CCCCCCCCCCC)[C@@H](OC(=O)C[C@H](O)CCCCCCCCC)[C@@H]2O)O[C@H](CO)[C@@H](OP(=O)(O)O)[C@@H]1OC(=O)C[C@H](O)CCCCCCCCC
active: all assays above

CCCCCCCCCCCC(=O)O[C@H](CCCCCCCCCCC)CC(=O)N[C@H]1[C@H](OC[C@H]2O[C@@H](OCCNC(=O)CCO[C@H]3O[C@@H](C)[C@H](O)[C@@H](O)[C@H]3O)[C@H](NC(=O)C[C@@H](CCCCCCCCCCC)OC(=O)CCCCCCCCCCC)[C@@H](OC(=O)C[C@H](O)CCCCCCCCC)[C@@H]2O)O[C@H](CO)[C@@H](OP(=O)(O)O)[C@@H]1OC(=O)C[C@H](O)CCCCCCCCC
not listed: Mus musculus [1] | Mus musculus [7]
active: all other assays above

CCCCCCCCCCCC(=O)O[C@H](CCCCCCCCCCC)CC(=O)N[C@H]1[C@H](OC[C@H]2O[C@@H](OC)[C@H](NC(=O)C[C@@H](CCCCCCCCCCC)OC(=O)CCCCCCCCCCC)[C@@H](OC(=O)C[C@H](O)CCCCCCCCC)[C@@H]2O)O[C@H](CNC(=O)CCO[C@H]2O[C@@H](C)[C@H](O)[C@@H](O)[C@H]2O)[C@@H](OP(=O)(O)O)[C@@H]1OC(=O)C[C@H](O)CCCCCCCCC
active: Mus musculus [2] | Mus musculus [3]

CCCCCCCCCCCC(=O)O[C@H](CCCCCCCCCCC)CC(=O)N[C@H]1[C@H](OC[C@H]2O[C@@H](OC)[C@H](NC(=O)C[C@@H](CCCCCCCCCCC)OC(=O)CCCCCCCCCCC)[C@@H](OC(=O)C[C@H](O)CCCCCCCCC)[C@@H]2O)O[C@H](CNC(=O)CCO[C@@H]2O[C@@H](C)[C@H](O)[C@@H](O)[C@H]2O)[C@@H](OP(=O)(O)O)[C@@H]1OC(=O)C[C@H](O)CCCCCCCCC
active: Mus musculus [1] | Mus musculus [2] | Mus musculus [3] | Mus musculus [7]

From ChEMBL document CHEMBL5506014, “Monophosphoryl Lipid A-Rhamnose Conjugates as a New Class of Vaccine Adjuvants” (J Med Chem, 2024)
